Test results as given in ChEMBL document CHEMBL1123760, “Synthesis and oral antifungal activity of novel azolylpropanolones and related compounds” (1987).
Converted amounts (≈) assume the structure as drawn.

Columns and labels:
Type in all cases: functional
Aspergillus fumigatus = experiment: In vitro antifungal activity against Aspergillus fumigatus
Outline: (§1)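 Broth microdilution MIC in Sabouraud's glucose broth; final inocula 1 × 10^5 cells/mL (yeast) or 1 × 10^5 conidia/mL (mold and dermatophyte).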

Mus musculus = experiment: Ratio of in vivo number of survivors / total infected; design: reference not given here
Trichophyton benhamiae = experiment: In vitro antifungal activity against Trichophyton asteroides; outline: as §1
Candida albicans [1] = experiment: In vitro antifungal activity against Candida albicans; outline: as §1
Candida albicans [2] = experiment: Minimum effective concentration for inhibition of pseudomycelium formation in Candida albicans; settings: for minimal effective concentration: Candida albicans, read-out: MEC
Outline: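 C. albicans KE-2 (clinical isolate) at a final 1 × 10^6 yeast cells/mL in EMEM with 20% calf serum; compounds diluted by the same microtiter system as for MICs. After incubation, wells were Giemsa-stained (5% in phosphate buffer) and read by microscope. MEC is the lowest concentration preventing typical pseudomycelium formation.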

[3] = Aspergillus fumigatus, read-out: MIC
[4] = Trichophyton benhamiae, read-out: MIC
[5] = Candida albicans, read-out: MIC

Compound	MIC (Aspergillus fumigatus; [3]) [mg/L]	MIC (Trichophyton benhamiae; [4]) [mg/L]	MIC (Candida albicans [1]; [5]) [mg/L]	MIC (Aspergillus fumigatus) [mg/L]	MIC (Trichophyton benhamiae) [mg/L]	MIC (Candida albicans [1]) [mg/L]	No. of survivors (Mus musculus)	minimal effective concentration (Candida albicans [2]) [µg/mL]	MEC (Candida albicans [2]) [µg/mL]
O=C(c1ccc(Cl)cc1)C(O)(Cn1cncn1)c1ccc(Cl)cc1Cl (configuration not stated)	> 100	0.1 (≈ 0.252 µM)	> 100	–	–	–	7	1.25	–
O=C1O[C@H](c2ccccc2Cl)[C@@](Cn2cncn2)(c2ccccc2Cl)O1	> 100	12.5 (≈ 32 µM)	> 100	–	–	–	0	0.31	–
CCCC(=O)C(O)(Cn1cncn1)c1ccc(Cl)cc1 (configuration not stated)	12.5 (≈ 42.6 µM)	0.1 (≈ 0.34 µM)	100 (≈ 340 µM)	–	–	–	0	0.08	–
O=C1O[C@H](c2ccc(Cl)cc2Cl)[C@@](Cn2cncn2)(c2ccc(Cl)cc2Cl)O1	> 100	0.1 (≈ 0.218 µM)	> 100	–	–	–	0	0.16	–
O=C1O[C@H](c2ccc(F)cc2)[C@@](Cn2cncn2)(c2ccc(Cl)cc2Cl)O1	> 100	0.1 (≈ 0.245 µM)	50 (≈ 122 µM)	–	–	–	7	0.63	–
O=C(c1ccc(Cl)cc1)C(O)(Cn1cncn1)C1CCCCC1 (configuration not stated)	50 (≈ 150 µM)	0.8 (≈ 2.4 µM)	> 100	–	–	–	0	0.08	–
CC(C)CC(=O)C(O)(Cn1cncn1)c1ccc(Cl)cc1 (configuration not stated)	50 (≈ 162 µM)	0.1 (≈ 0.325 µM)	100 (≈ 325 µM)	–	–	–	0	0.04	–
CC(C)C(=O)C(O)(Cn1ccnc1)c1ccc(Cl)cc1 (configuration not stated)	25 (≈ 85.4 µM)	0.2 (≈ 0.683 µM)	> 100	–	–	–	2	0.08	–
CC(C)(C)C(=O)C(O)(Cn1cncn1)c1ccc(Cl)cc1Cl (configuration not stated)	> 100	0.1 (≈ 0.292 µM)	> 100	–	–	–	7	0.04	–
OC(c1ccccc1Cl)C(O)(Cn1cncn1)c1ccccc1Cl (configuration not stated)	6.3 (≈ 17.3 µM)	0.1 (≈ 0.275 µM)	100 (≈ 275 µM)	–	–	–	2	0.08	–
O=C(c1ccc(Cl)cc1Cl)C(O)(Cn1ccnc1)c1ccc(Cl)cc1 (configuration not stated)	25 (≈ 63.2 µM)	0.1 (≈ 0.253 µM)	25 (≈ 63.2 µM)	–	–	–	0	2.5	–
O=S1O[C@H](c2ccc(Cl)cc2Cl)[C@](Cn2cncn2)(c2ccc(Cl)cc2)O1 (some centres not stated)	> 100	0.1 (≈ 0.225 µM)	100 (≈ 225 µM)	–	–	–	7	0.02	–
O=C(c1ccc(Cl)cc1Cl)C(O)(Cn1ccnc1)c1ccc(Cl)cc1Cl (configuration not stated)	25 (≈ 58.1 µM)	0.1 (≈ 0.232 µM)	50 (≈ 116 µM)	–	–	–	1	5	–
CC(C)[C@H]1OCO[C@]1(Cn1cncn1)c1ccc(Cl)cc1	100 (≈ 325 µM)	0.2 (≈ 0.65 µM)	> 100	–	–	–	7	0.04	–
CCCC(=O)C(O)(Cn1cncn1)c1ccc(Cl)cc1Cl (configuration not stated)	50 (≈ 152 µM)	0.1 (≈ 0.305 µM)	50 (≈ 152 µM)	–	–	–	4	0.04	–
O=C(c1ccc(Cl)cc1)C(O)(Cn1cncn1)C1CCCC1 (configuration not stated)	50 (≈ 156 µM)	0.1 (≈ 0.313 µM)	100 (≈ 313 µM)	–	–	–	1	0.16	–
O=C(c1ccccc1Cl)C(O)(Cn1cncn1)c1ccc(Cl)cc1Cl (configuration not stated)	> 100	0.1 (≈ 0.252 µM)	> 100	–	–	–	8	0.04	–
CC(O)(c1ccc(F)cc1)C(O)(Cn1cncn1)c1ccc(F)cc1 (stereo in doubt; 160)	–	–	–	25 (≈ 72.4 µM)	0.1 (≈ 0.29 µM)	–	2	–	0.16
Clc1ccc([C@H]2OCO[C@]2(Cn2cncn2)c2ccccc2)c(Cl)c1	12.5 (≈ 33.2 µM)	0.2 (≈ 0.532 µM)	> 100	–	–	–	–	0.63	–
OC(c1ccccc1)C(O)(Cn1cncn1)c1ccccc1 (configuration not stated)	> 100	25 (≈ 84.6 µM)	> 100	–	–	–	–	> 20	–
CCC[C@H]1OC(=O)O[C@]1(Cn1cncn1)c1ccc(Cl)cc1Cl	> 100	1.6 (≈ 4.49 µM)	100 (≈ 281 µM)	–	–	–	–	0.16	–
O=C1O[C@H](c2ccc(Cl)cc2)[C@@](Cn2cncn2)(c2ccc(Cl)cc2Cl)O1 (stereo in doubt; 115)	> 100	0.2 (≈ 0.471 µM)	> 100	–	–	–	–	0.04	–
CCCC(O)C(O)(Cn1cncn1)c1ccc(Cl)cc1 (stereo in doubt; 107)	> 100	–	> 100	–	6.3 (≈ 21.3 µM)	–	–	0.16	–
O=C1O[C@H](c2ccc(Cl)cc2Cl)[C@@](Cn2cncn2)(c2ccccc2)O1	> 100	0.4 (≈ 1.03 µM)	> 100	–	–	–	–	1.25	–
O=C(c1ccc(F)cc1)C(O)(Cn1cncn1)c1ccc(F)cc1 (configuration not stated)	> 100	0.79 (≈ 2.4 µM)	100 (≈ 304 µM)	–	–	–	–	10	–
CCCCC(O)(Cn1cncn1)C(C)(O)c1ccc(Cl)cc1 (stereo in doubt; 191)	> 100	0.6 (≈ 1.85 µM)	> 100	–	–	–	–	1.25	–
CCCC[C@H]1OC(=O)O[C@]1(Cn1cncn1)c1ccc(Cl)cc1Cl	> 100	0.2 (≈ 0.54 µM)	> 100	–	–	–	–	0.63	–
OC(c1ccc(F)cc1)C(O)(Cn1cncn1)c1ccc(Cl)cc1Cl (stereo in doubt; 105)	–	–	–	>100	25 (≈ 65.4 µM)	>100	–	–	5

More lines, main results first:

MIC (Aspergillus fumigatus; [3]) [mg/L]	MIC (Trichophyton benhamiae; [4]) [mg/L]	MIC (Candida albicans [1]; [5]) [mg/L]	MIC (Aspergillus fumigatus) [mg/L]	MIC (Trichophyton benhamiae) [mg/L]	MIC (Candida albicans [1]) [mg/L]	Compound	No. of survivors (Mus musculus)	minimal effective concentration (Candida albicans [2]) [µg/mL]	MEC (Candida albicans [2]) [µg/mL]
> 100	–	> 100	–	25 (≈ 58.9 µM)	–	O=C1O[C@H](c2ccc(Cl)cc2)[C@](Cn2cncn2)(c2ccc(Cl)cc2Cl)O1 (relative stereo)	–	–	>20
–	–	–	50 (≈ 126 µM)	0.1 (≈ 0.252 µM)	100 (≈ 252 µM)	CC(O)(c1ccc(F)cc1)C(O)(Cn1cncn1)c1ccc(Cl)cc1Cl (stereo in doubt; 174)	–	–	0.31
> 100	1.6 (≈ 4.97 µM)	> 100	–	–	–	CC(C)[C@H]1OC(=O)O[C@]1(Cn1cncn1)c1ccc(Cl)cc1	–	0.31	–
> 100	3.1 (≈ 8.72 µM)	> 100	–	–	–	COc1ccccc1C(O)C(O)(Cn1cncn1)c1ccccc1OC (configuration not stated)	–	10	–
50 (≈ 121 µM)	0.1 (≈ 0.242 µM)	100 (≈ 242 µM)	–	–	–	CC(O)(c1ccc(Cl)cc1Cl)C(O)(Cn1cncn1)c1ccc(Cl)cc1 (configuration not stated)	–	1.25	–
50 (≈ 151 µM)	0.1 (≈ 0.303 µM)	> 100	–	–	–	CC(C)C(O)C(O)(Cn1cncn1)c1ccc(Cl)cc1Cl (configuration not stated)	–	0.04	–
25 (≈ 56.2 µM)	0.1 (≈ 0.225 µM)	50 (≈ 112 µM)	–	–	–	O=S1O[C@H](c2ccc(Cl)cc2)[C@@](Cn2cncn2)(c2ccc(Cl)cc2Cl)O1 (some centres not stated)	–	0.16	–
> 100	50 (≈ 152 µM)	> 100	–	–	–	CC(C)C(=O)C(O)(Cn1cnnc1)c1ccc(Cl)cc1Cl (configuration not stated)	–	2.5	–
> 100	0.8 (≈ 1.72 µM)	> 100	–	–	–	OC(Cn1cncn1)(c1ccc(Cl)cc1Cl)C(O)(c1ccc(F)cc1)c1cccs1 (configuration not stated)	–	5	–
–	–	–	25 (≈ 66.1 µM)	0.1 (≈ 0.264 µM)	50 (≈ 132 µM)	CC(O)(c1ccccc1)C(O)(Cn1cncn1)c1ccc(Cl)cc1Cl (stereo in doubt; 167)	–	–	0.08
> 100	0.4 (≈ 1.11 µM)	> 100	–	–	–	CC(O)(c1ccc(Cl)cc1)C(O)(Cn1cncn1)c1ccc(F)cc1 (configuration not stated)	–	2.5	–
> 100	0.8 (≈ 2.31 µM)	100 (≈ 289 µM)	–	–	–	O=C(c1ccc(F)cc1)C(O)(Cn1cncn1)c1ccc(Cl)cc1 (configuration not stated)	–	1.25	–
–	0.1 (≈ 0.266 µM)	> 100	>100	–	–	CCC(O)(c1ccc(F)cc1)C(O)(Cn1cncn1)c1ccc(Cl)cc1 (stereo in doubt; 171)	–	–	0.16
> 100	0.4 (≈ 1.11 µM)	> 100	–	–	–	CC(O)(c1ccc(F)cc1)C(O)(Cn1ccnc1)c1ccc(Cl)cc1 (configuration not stated)	–	2.5	–
–	–	–	>100	12.5 (≈ 31.4 µM)	100 (≈ 251 µM)	OC(c1ccc(Cl)cc1)C(O)(Cn1cncn1)c1ccc(Cl)cc1Cl (stereo in doubt; 109)	–	–	20
50 (≈ 151 µM)	0.1 (≈ 0.303 µM)	> 100	–	–	–	CCCC(O)C(O)(Cn1cncn1)c1ccc(Cl)cc1Cl (configuration not stated)	–	0.04	–
> 100	0.8 (≈ 2.43 µM)	> 100	–	–	–	OC(c1ccccc1Cl)C(O)(Cn1cncn1)c1ccccc1 (configuration not stated)	–	> 20	–
> 100	0.2 (≈ 0.476 µM)	> 100	–	–	–	CCCCC(O)(c1ccccc1)C(O)(Cn1cncn1)c1ccc(Cl)cc1Cl (configuration not stated)	–	2.5	–
100 (≈ 340 µM)	0.2 (≈ 0.681 µM)	> 100	–	–	–	CC(C)C(O)(Cn1cncn1)C(=O)c1ccc(Cl)cc1 (configuration not stated)	–	0.63	–
> 100	1.6 (≈ 4.88 µM)	> 100	–	–	–	O=C(c1ccccc1Cl)C(O)(Cn1cncn1)c1ccccc1 (configuration not stated)	–	> 20	–
100 (≈ 340 µM)	0.8 (≈ 2.72 µM)	> 100	–	–	–	CCCC(=O)C(O)(Cn1cncn1)c1ccccc1Cl (configuration not stated)	–	0.04	–
50 (≈ 170 µM)	0.8 (≈ 2.72 µM)	> 100	–	–	–	CCCC(O)(Cn1cncn1)C(=O)c1ccc(Cl)cc1 (configuration not stated)	–	0.31	–
